IC50 data for 1 molecule are collected here from ChEMBL document CHEMBL5678802, “Small-molecule p21-activated kinase inhibitor PF-3758309 is a potent inhibitor of oncogenic signaling and tumor growth” (Proc Natl Acad Sci U S A, 2010).

The assay is described as follows: Antiproliferative activity against human Hs 700T cells assessed as inhibition of cell proliferation incubated for 3 days by CellTiter-Glo Luminescent Cell Viability Assay. It counts as functional, cell-based. As to conditions: 72 h. Put shortly:
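Cancer cell lines seeded in 384-well plates on day 1; compound added on day 2 and left for 3 days. On day 5 all medium was aspirated, and viable cells were quantified by CellTiter-Glo luminescence, which measures cellular ATP. Dose-dependent effects on proliferation were determined.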

pIC50: −log10 of the molar value.

Broadly, the pIC50 is the negative decadic logarithm of the IC50, by convention in mol/L. In the case of `Cc1nc(Nc2n[nH]c3c2CN(C(=O)N[C@H](CN(C)C)c2ccccc2)C3(C)C)c2sccc2n1` [PF-03758309], the pIC50 is 5.62.
